From ChEMBL document CHEMBL4145574, “Inhibition of Breast Cancer Cell Migration by Cyclotides Isolated from Pombalia calceolaria” (J Nat Prod, 2018)
Where a SMILES comes first, the peptide text is derived from it. Bridges are numbered along the chain shown (N, C = ends).

How the values were obtained:
MDA-MB-231 [1] = test: Cytotoxicity against human MDA-MB-231 cells assessed as reduction in cell volume at 2 to 5 uM; type: cell-based; settings: mda-mb-231, 5 µM
In short: (§1)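 Toxicity was judged visually during the wound-healing assay. MDA-MB-231 monolayers were scratched, then incubated 22 h at 37 °C in medium with 10% FBS and compound at 10, 5, 2 or 1 μM. Cells were scored for detachment and for morphological change (volume reduction, membrane disintegration).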

MDA-MB-231 [2] = test: Cytotoxicity against human MDA-MB-231 cells assessed as reduction in cell volume at 10 uM; type: cell-based; settings: mda-mb-231, 10 µM; in short: as §1
MDA-MB-231 [3] = test: Cytotoxicity against human MDA-MB-231 cells assessed as membrane disintegration at 2 to 5 uM; type: cell-based; settings: mda-mb-231, 5 µM; in short: as §1
MDA-MB-231 [4] = test: Cytotoxicity against human MDA-MB-231 cells assessed as membrane disintegration at 10 uM; type: cell-based; settings: mda-mb-231, 10 µM; in short: as §1
MDA-MB-231 [5] = test: Cytotoxicity against human MDA-MB-231 cells assessed as cell detachment at 2 to 5 uM; type: cell-based; settings: mda-mb-231, 5 µM; in short: as §1
MDA-MB-231 [6] = test: Cytotoxicity against human MDA-MB-231 cells assessed as cell death after 24 hrs by MTS assay; type: functional, cell-based; settings: MDA-MB-231, 24 h
In short: (§2)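 MDA-MB-231 cells in DMEM with 10% FBS at 37 °C, 5% CO2, seeded at 4 × 10^3 cells/well. After 24 h, seven concentrations (20−0.03 μM) were added in triplicate, with doxorubicin as control. After 24 h exposure, MTS was added for 4 h at 37 °C and absorbance read at 490 nm. Viability is relative to control wells; IC50 is from nonlinear regression. At least two independent experiments.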

MDA-MB-231 [7] = test: Cytotoxicity against human MDA-MB-231 cells assessed as cell detachment at 10 uM; type: cell-based; settings: mda-mb-231, 10 µM; in short: as §1
MDA-MB-231 [8] = test: Cytotoxicity against human MDA-MB-231 cells assessed as cell death at 20 uM after 24 hrs by MTS assay relative to control; type: functional; in short: as §2
MDA-MB-231 [9] = test: Inhibition of cell migration in human MDA-MB-231 cells at 1 uM incubated for 22 hrs by scratch wound healing assay relative to control; settings: MDA-MB-231, 22 h
MDA-MB-231 [10] = test: Inhibition of cell migration in human MDA-MB-231 cells at 5 uM incubated for […] by scratch wound healing assay relative to control; type: functional
In short: (§3)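 MDA-MB-231 cells were seeded at 1 × 10^5 cells/well and grown to a confluent monolayer, then scratched with a pipet tip. Debris was rinsed with FBS-free medium. Cells were incubated 22 h at 37 °C in 10% FBS medium with compound (10, 5, 2, 1 μM), with colchicine as positive control. Wound areas were imaged at 0 and 22 h and measured. Two independent experiments in triplicate, reported as mean ± SD.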

MDA-MB-231 [11] = test: Inhibition of cell migration in human MDA-MB-231 cells at 2 uM incubated for […] by scratch wound healing assay relative to control; type: functional; in short: as §3
MDA-MB-231 [12] = test: Inhibition of cell migration in human MDA-MB-231 cells at 10 uM […] by scratch wound healing assay relative to control; type: functional; settings: MDA-MB-231, 22 h, in the assay text read “22 hrs” for “24 hrs”
In short: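 MDA-MB-231 cells in DMEM + 10% FBS, 37 °C, 5% CO2; 1 × 10^5 cells/well grown to confluence, monolayer scratched with pipet tip, debris rinsed with FBS-free medium. Incubated 22 h at 37 °C in 10% FBS medium with compound (10, 5, 2, 1 μM). Wound areas imaged at 0 and 22 h and measured; cell toxicity judged visually. Colchicine positive control. Two independent experiments in triplicate, mean ± SD.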

## CC[C@H](C)[C@@H]1NC(=O)[C@H](C)NC(=O)[C@H]([C@@H](C)O)NC(=O)[C@H](C(C)C)NC(=O)[C@@H]2CSSC[C@@H]3NC(=O)[C@H](C(C)C)NC(=O)[C@H](CCCNC(=N)N)NC(=O)[C@H](CC(=O)O)NC(=O)[C@H](CCCN)NC(=O)[C@@H]4CSSC[C@H](NC(=O)[C@H](CO)NC(=O)[C@H](CCC(=O)O)NC(=O)[C@H](C)NC(=O)[C@H](CSSC[C@H](NC(=O)CNC(=O)[C@H](CC(C)C)NC1=O)C(=O)N[C@@H](CO)C(=O)N4)NC(=O)[C@@H]1CCCN1C(=O)[C@H]([C@@H](C)CC)NC(=O)CNC(=O)[C@H](CC(N)=O)NC(=O)[C@H](Cc1ccc(O)cc1)NC3=O)C(=O)N[C@@H](C(C)C)C(=O)N[C@@H](Cc1ccccc1)C(=O)N[C@@H]([C@@H](C)CC)C(=O)N1CCC[C@H]1C(=O)N2 [listing 1 of 2 here]
MDA-MB-231 [1]
  Activity: Toxic
MDA-MB-231 [2]
  Activity: Toxic
MDA-MB-231 [3]
  Activity: Toxic
MDA-MB-231 [4]
  Activity: Toxic
MDA-MB-231 [5]
  Activity: Toxic
MDA-MB-231 [6]
  IC50: 2700 nM
MDA-MB-231 [7]
  Activity: Toxic

## CC[C@H](C)[C@@H]1NC(=O)[C@H](C)NC(=O)[C@H]([C@@H](C)O)NC(=O)[C@H](C(C)C)NC(=O)[C@@H]2CSSC[C@@H]3NC(=O)[C@H](C(C)C)NC(=O)[C@H](CCCNC(=N)N)NC(=O)[C@H](CC(=O)O)NC(=O)[C@H](CCCN)NC(=O)[C@@H]4CSSC[C@H](NC(=O)[C@H](CO)NC(=O)[C@H](CCC(=O)O)NC(=O)[C@H](C)NC(=O)[C@H](CSSC[C@H](NC(=O)CNC(=O)[C@H](CC(C)C)NC1=O)C(=O)N[C@@H](CO)C(=O)N4)NC(=O)[C@@H]1CCCN1C(=O)[C@H]([C@@H](C)CC)NC(=O)CNC(=O)[C@H](CC(N)=O)NC(=O)[C@H](Cc1ccc(O)cc1)NC3=O)C(=O)N[C@@H](C(C)C)C(=O)N[C@@H](Cc1ccccc1)C(=O)N[C@@H]([C@@H](C)CC)C(=O)N1CCC[C@H]1C(=O)N2 [listing 2 of 2 here]
MDA-MB-231 [8]
  Activity: >80%
MDA-MB-231 [9]
  inhibition at 1 µM: 0%

## CC[C@H](C)[C@@H]1NC(=O)[C@H](C)NC(=O)[C@H](CO)NC(=O)[C@H](CO)NC(=O)[C@H]([C@@H](C)CC)NC(=O)[C@@H]2CSSC[C@@H]3NC(=O)[C@H](C(C)C)NC(=O)[C@H](CCCN)NC(=O)[C@H](CC(N)=O)NC(=O)[C@H](CCCN)NC(=O)[C@@H]4CSSC[C@H](NC(=O)[C@H](CO)NC(=O)[C@H](CCC(=O)O)NC(=O)CNC(=O)[C@H](CSSC[C@H](NC(=O)CNC1=O)C(=O)N[C@@H](CO)C(=O)N4)NC(=O)[C@@H]1CCCN1C(=O)[C@H]([C@@H](C)CC)NC(=O)CNC[C@@H](C(N)=O)NC(=O)[C@H](CCCN)NC(=O)[C@H](Cc1ccc(O)cc1)NC3=O)C(=O)N[C@@H](C(C)C)C(=O)N[C@@H](Cc1c[nH]c3ccccc13)C(=O)N[C@@H]([C@@H](C)CC)C(=O)N1CCC[C@H]1C(=O)N2 [listing 1 of 2 here]
MDA-MB-231 [2]
  Activity: Toxic
MDA-MB-231 [4]
  Activity: Toxic
MDA-MB-231 [6]
  IC50: 9800 nM
MDA-MB-231 [7]
  Activity: Toxic

## CC[C@H](C)[C@@H]1NC(=O)[C@H](C)NC(=O)[C@H](CO)NC(=O)[C@H](CO)NC(=O)[C@H]([C@@H](C)CC)NC(=O)[C@@H]2CSSC[C@@H]3NC(=O)[C@H](C(C)C)NC(=O)[C@H](CCCN)NC(=O)[C@H](CC(N)=O)NC(=O)[C@H](CCCN)NC(=O)[C@@H]4CSSC[C@H](NC(=O)[C@H](CO)NC(=O)[C@H](CCC(=O)O)NC(=O)CNC(=O)[C@H](CSSC[C@H](NC(=O)CNC1=O)C(=O)N[C@@H](CO)C(=O)N4)NC(=O)[C@@H]1CCCN1C(=O)[C@H]([C@@H](C)CC)NC(=O)CNC[C@@H](C(N)=O)NC(=O)[C@H](CCCN)NC(=O)[C@H](Cc1ccc(O)cc1)NC3=O)C(=O)N[C@@H](C(C)C)C(=O)N[C@@H](Cc1c[nH]c3ccccc13)C(=O)N[C@@H]([C@@H](C)CC)C(=O)N1CCC[C@H]1C(=O)N2 [listing 2 of 2 here]
MDA-MB-231 [8]
  Activity: >80%
MDA-MB-231 [9]
  inhibition at 1 µM: 15%
MDA-MB-231 [10]
  inhibition at 5 µM: 60%
MDA-MB-231 [11]
  inhibition at 2 µM: 50%

## CC[C@H](C)[C@@H]1NC(=O)[C@H](C)NC(=O)[C@H]([C@@H](C)O)NC(=O)[C@H]([C@@H](C)CC)NC(=O)[C@H]([C@@H](C)O)NC(=O)[C@@H]2CSSC[C@@H]3NC(=O)[C@H](C(C)C)NC(=O)[C@H](CCCNC(=N)N)NC(=O)[C@H](CC(=O)O)NC(=O)[C@H](CCCNC(=N)N)NC(=O)[C@@H]4CSSC[C@H](NC(=O)[C@H](CO)NC(=O)[C@H](CCC(=O)O)NC(=O)[C@H](C)NC(=O)[C@H](CSSC[C@H](NC(=O)CNC(=O)[C@H](CC(C)C)NC1=O)C(=O)N[C@@H](CO)C(=O)N4)NC(=O)[C@@H]1CCCN1C(=O)[C@H](CC(C)C)NC(=O)CNC(=O)[C@H](CC(=O)O)NC(=O)[C@H](Cc1ccc(O)cc1)NC3=O)C(=O)N[C@@H](C(C)C)C(=O)N[C@@H](Cc1ccccc1)C(=O)N[C@@H]([C@@H](C)CC)C(=O)N1CCC[C@H]1C(=O)N2 (cyclo(AESCVFIPCTITAILGCSCRDRVCYDGLPC); disulfide 4-19, 9-24, 17-30) [listing 1 of 2 here]
MDA-MB-231 [1]
  Activity: Toxic
MDA-MB-231 [2]
  Activity: Toxic
MDA-MB-231 [3]
  Activity: Toxic
MDA-MB-231 [4]
  Activity: Toxic
MDA-MB-231 [5]
  Activity: Toxic
MDA-MB-231 [6]
  IC50: 1800 nM
MDA-MB-231 [7]
  Activity: Toxic

## CC[C@H](C)[C@@H]1NC(=O)[C@H](C)NC(=O)[C@H]([C@@H](C)O)NC(=O)[C@H]([C@@H](C)CC)NC(=O)[C@H]([C@@H](C)O)NC(=O)[C@@H]2CSSC[C@@H]3NC(=O)[C@H](C(C)C)NC(=O)[C@H](CCCNC(=N)N)NC(=O)[C@H](CC(=O)O)NC(=O)[C@H](CCCNC(=N)N)NC(=O)[C@@H]4CSSC[C@H](NC(=O)[C@H](CO)NC(=O)[C@H](CCC(=O)O)NC(=O)[C@H](C)NC(=O)[C@H](CSSC[C@H](NC(=O)CNC(=O)[C@H](CC(C)C)NC1=O)C(=O)N[C@@H](CO)C(=O)N4)NC(=O)[C@@H]1CCCN1C(=O)[C@H](CC(C)C)NC(=O)CNC(=O)[C@H](CC(=O)O)NC(=O)[C@H](Cc1ccc(O)cc1)NC3=O)C(=O)N[C@@H](C(C)C)C(=O)N[C@@H](Cc1ccccc1)C(=O)N[C@@H]([C@@H](C)CC)C(=O)N1CCC[C@H]1C(=O)N2 (cyclo(AESCVFIPCTITAILGCSCRDRVCYDGLPC); disulfide 4-19, 9-24, 17-30) [listing 2 of 2 here]
MDA-MB-231 [8]
  Activity: >80%
MDA-MB-231 [9]
  inhibition at 1 µM: 0%

## COc1cc2c(c(OC)c1OC)-c1ccc(OC)c(=O)cc1[C@@H](NC(C)=O)CC2 [COLCHICINE]
MDA-MB-231 [12]
  inhibition at 10 µM: 85%
MDA-MB-231 [9]
  inhibition at 1 µM: 75%

## COc1cccc2c1C(=O)c1c(O)c3c(c(O)c1C2=O)C[C@@](O)(C(=O)CO)C[C@@H]3O[C@H]1C[C@H](N)[C@H](O)[C@H](C)O1 [DOXORUBICIN]
MDA-MB-231 [6]
  IC50: 900 nM
